Measurements: ChEMBL document CHEMBL1155230, “Synthesis, biological evaluation, and structure-activity relationships for 5-[(E)-2-arylethenyl]-3-isoxazolecarboxylic acid alkyl ester derivatives as valuable antitubercular chemotypes” (J Med Chem, 2009)
Values after ≈ are worked out from the molar mass of the structure shown.

How the values were obtained:
Vero = assay: Cytotoxicity against african green monkey Vero cells after 72 hrs; type: cell-based; conditions: Chlorocebus sabaeus
[1] = tested on: Mycobacterium tuberculosis; assay: Antimycobacterial activity against non replicating persistent form of Mycobacterium tuberculosis H37Rv after 10 days by low oxygen recovery assay; type: functional; conditions: 240 h
Outline: (§1)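 M. tuberculosis H37Rv (ATCC 27294) was tested, in replicating form by MABA and in nonreplicating form by LORA, following published procedures. The value is the MIC, reported as the average of three individual determinations.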

Staphylococcus aureus = assay: Antimicrobial activity against Staphylococcus aureus; type: functional
[2] = tested on: Mycolicibacterium smegmatis; assay: Antimicrobial activity against Mycobacterium smegmatis; type: functional
Escherichia coli = assay: Antimicrobial activity against Escherichia coli; type: functional
Candida albicans = assay: Antimicrobial activity against Candida albicans; type: functional
[3] = tested on: Mycobacterium tuberculosis; assay: Antimycobacterial activity against Mycobacterium tuberculosis H37Rv replicating form by alamar blue assay; type: functional; outline: as §1

| Compound | IC50 (Vero) [µM] | MIC90 [1] [µM] | MIC (Staphylococcus aureus) [µM] | MIC [2] [µM] | MIC (Escherichia coli) [µM] | MIC (Candida albicans) [µM] | MIC90 [3] [µM] |
| --- | --- | --- | --- | --- | --- | --- | --- |
| CCOC(=O)c1cc(/C=C/c2cccc(C(F)(F)F)c2)on1 | > 128 | 21.1 (≈ 6.57 µg/mL) | > 100 | > 100 | > 100 | > 100 | 0.73 (≈ 0.227 µg/mL) |
| CCOC(=O)c1cc(/C=C/c2cc(OC)cc(OC)c2)on1 | > 128 | 3.6 (≈ 1.09 µg/mL) | – | – | – | – | 2 (≈ 0.607 µg/mL) |
| CCOC(=O)c1cc(/C=C/c2c(Cl)ccc(C)c2F)on1 | > 128 | 7 (≈ 2.17 µg/mL) | – | – | – | – | 3.5 (≈ 1.08 µg/mL) |
| CCOC(=O)c1cc(/C=C/c2ccsc2)on1 | > 128 | 26.9 (≈ 6.71 µg/mL) | – | – | – | – | 1.6 (≈ 0.399 µg/mL) |
| CCOC(=O)c1cc(/C=C/c2ccccc2)on1 | – | 18 (≈ 4.38 µg/mL) | – | – | – | – | 11.7 (≈ 2.85 µg/mL) |
| CCOC(=O)c1cc(/C=C/c2ccc(F)cc2F)on1 | > 128 | 13.8 (≈ 3.85 µg/mL) | – | – | – | – | 5.3 (≈ 1.48 µg/mL) |
| O=C(O)c1cc(/C=C/c2cccc(C(F)(F)F)c2)on1 | – | > 128 | – | – | – | – | > 128 |
| CCOC(=O)c1cc(/C=C/c2cccc(C(C)C)c2)on1 | > 128 | 8.3 (≈ 2.37 µg/mL) | – | – | – | – | 3.1 (≈ 0.885 µg/mL) |
| CCCCOC(=O)c1cc(/C=C/c2ccnc3ccc(OC)cc23)on1 | > 128 | 1.8 (≈ 0.634 µg/mL) | – | – | – | – | 1.1 (≈ 0.388 µg/mL) |
| CCOC(=O)c1cc(/C=C/c2cc(F)cc(F)c2)on1 | > 128 | 8.9 (≈ 2.49 µg/mL) | – | – | – | – | 3.7 (≈ 1.03 µg/mL) |
| COc1c(N2C[C@@H]3CCCN[C@@H]3C2)c(F)cc2c(=O)c(C(=O)O)cn(C3CC3)c12 [MOXIFLOXACIN] | – | > 128 | – | – | – | – | 0.46 (≈ 0.185 µg/mL) |
| CCOC(=O)c1cc(/C=C/c2ccc(C(F)(F)F)cc2)on1 | – | 6.8 (≈ 2.12 µg/mL) | – | – | – | – | 3.9 (≈ 1.21 µg/mL) |
| CCOC(=O)c1cc(/C=C/c2cccc(OC)c2)on1 | > 128 | 8.8 (≈ 2.4 µg/mL) | – | – | – | – | 3.7 (≈ 1.01 µg/mL) |
| CCOC(=O)c1cc(/C=C/c2ccc(OC)nc2)on1 | > 128 | 86.6 (≈ 23.8 µg/mL) | – | – | – | – | 1.4 (≈ 0.384 µg/mL) |
| CCOC(=O)c1cc(/C=C/c2ccc(N3CCN(C)CC3)cc2)on1 | – | 37.4 (≈ 12.8 µg/mL) | – | – | – | – | 15.2 (≈ 5.19 µg/mL) |
| CCOC(=O)c1cc(/C=C/c2cccc(C)c2)on1 | > 128 | 7.4 (≈ 1.9 µg/mL) | – | – | – | – | 6.5 (≈ 1.67 µg/mL) |
| O=C(O)c1cc(/C=C/c2cccc3ccccc23)on1 | – | > 128 | – | – | – | – | > 128 |
| CCOC(=O)c1cc(/C=C/c2cccc(O)c2)on1 | > 128 | 28.7 (≈ 7.44 µg/mL) | – | – | – | – | 7.8 (≈ 2.02 µg/mL) |
| CCOC(=O)c1cc(/C=C/c2cccc(OC)n2)on1 | – | 16 (≈ 4.39 µg/mL) | – | – | – | – | 3.8 (≈ 1.04 µg/mL) |
| CCCCCCC(C)OC(=O)c1cc(/C=C/c2c(Cl)cncc2Cl)on1 (stereo not given) | > 128 | 24.2 (≈ 9.61 µg/mL) | – | – | – | – | 8.3 (≈ 3.3 µg/mL) |
| CCOC(=O)c1cc(/C=C/c2cc(OCc3ccccc3)cc(OCc3ccccc3)c2)on1 | > 128 | 4.7 (≈ 2.14 µg/mL) | – | – | – | – | 6.3 (≈ 2.87 µg/mL) |
| CCOC(=O)c1cc(/C=C/c2cc(Cl)cc(Cl)c2)on1 | > 128 | 5.9 (≈ 1.84 µg/mL) | – | – | – | – | 5.4 (≈ 1.69 µg/mL) |
| CCCCCCCCOC(=O)c1cc(/C=C/c2c(Cl)cncc2Cl)on1 | > 128 | 9.2 (≈ 3.66 µg/mL) | – | – | – | – | 10.9 (≈ 4.33 µg/mL) |
| CCOC(=O)c1cc(/C=C\c2cccc([N+](=O)[O-])c2)on1 | > 128 | 10.9 (≈ 3.14 µg/mL) | – | – | – | – | 5.4 (≈ 1.56 µg/mL) |
| CCOC(=O)c1cc(/C=C/c2c(Cl)cncc2Cl)on1 | > 128 | 5.1 (≈ 1.6 µg/mL) | > 100 | 94.4 (≈ 29.6 µg/mL) | > 100 | > 100 | 0.59 (≈ 0.185 µg/mL) |
| CCOC(=O)c1cc(/C=C/c2c(Cl)cccc2Cl)on1 | – | 3.5 (≈ 1.09 µg/mL) | – | – | – | – | 2.5 (≈ 0.78 µg/mL) |

| Compound | IC50 (Vero) [µM] | MIC90 [1] [µM] | MIC (Staphylococcus aureus) [µM] | MIC [2] [µM] | MIC (Escherichia coli) [µM] | MIC (Candida albicans) [µM] | MIC90 [3] [µM] |
| --- | --- | --- | --- | --- | --- | --- | --- |
| CCOC(=O)c1cc(/C=C/c2cccc3ccccc23)on1 | > 128 | 4 (≈ 1.17 µg/mL) | – | – | – | – | 1.6 (≈ 0.469 µg/mL) |
| NNC(=O)c1ccncc1 [ISONIAZID] | 128 | > 128 | – | – | – | – | 0.84 (≈ 0.115 µg/mL) |
| CCOC(=O)c1cc(/C=C/c2ccccc2SC)on1 | > 128 | 7.8 (≈ 2.26 µg/mL) | – | – | – | – | 0.96 (≈ 0.278 µg/mL) |
| CCOC(=O)c1cc(/C=C\c2cccc(OC)n2)on1 | – | 45.9 (≈ 12.6 µg/mL) | – | – | – | – | 27.5 (≈ 7.54 µg/mL) |
| O=C(OCCCC1CCCC1)c1cc(/C=C/c2c(Cl)cncc2Cl)on1 | – | 9.3 (≈ 3.68 µg/mL) | – | – | – | – | 7.3 (≈ 2.89 µg/mL) |
| CCOC(=O)c1cc(COc2cc(C(F)(F)F)nc3c(C(F)(F)F)cccc23)on1 | – | 12.2 (≈ 5.3 µg/mL) | – | – | – | – | 0.9 (≈ 0.391 µg/mL) |
| CCOC(=O)c1cc(/C=C/c2ccc(C)c3ccccc23)on1 | > 128 | 3.6 (≈ 1.11 µg/mL) | – | – | – | – | 17.3 (≈ 5.32 µg/mL) |
| CCC(CC)OC(=O)c1cc(/C=C/c2c(Cl)cncc2Cl)on1 | > 128 | 8.9 (≈ 3.16 µg/mL) | – | – | – | – | 7.9 (≈ 2.81 µg/mL) |
| CCOC(=O)c1cc(/C=C/c2ccnc3ccccc23)on1 | – | 2.6 (≈ 0.765 µg/mL) | – | – | – | – | 0.2 (≈ 0.0589 µg/mL) |
| CCOC(=O)c1cc(/C=C/c2ccc(OC)cc2F)on1 | – | 10.7 (≈ 3.12 µg/mL) | – | – | – | – | 3.8 (≈ 1.11 µg/mL) |
| CCOC(=O)c1cc(/C=C/c2ccnc3ccc(OC)cc23)on1 | – | 1.1 (≈ 0.357 µg/mL) | – | – | – | – | 0.4 (≈ 0.13 µg/mL) |
| CCOC(=O)c1cc(CCc2cccc(C(F)(F)F)c2)on1 | – | 15.6 (≈ 4.89 µg/mL) | – | – | – | – | 14.2 (≈ 4.45 µg/mL) |
| CCCCOC(=O)c1cc(/C=C/c2ccc(OC)nc2)on1 | – | 6.7 (≈ 2.03 µg/mL) | – | – | – | – | 2 (≈ 0.605 µg/mL) |
| CCOC(=O)c1cc(CCc2cc(O)cc(O)c2)on1 | – | > 128 | – | – | – | – | > 128 |
| CCCCOC(=O)c1cc(/C=C/c2cccc(OC)c2)on1 | – | 7.6 (≈ 2.29 µg/mL) | – | – | – | – | 1.8 (≈ 0.542 µg/mL) |
| CCOC(=O)c1cc(/C=C/c2cccc([N+](=O)[O-])c2)on1 | > 128 | 5.1 (≈ 1.47 µg/mL) | – | – | – | – | 1.2 (≈ 0.346 µg/mL) |
| CCOC(=O)c1cc(/C=C/c2ccccc2CC)on1 | > 128 | 2 (≈ 0.543 µg/mL) | – | – | – | – | 0.98 (≈ 0.266 µg/mL) |
| CCOC(=O)c1cc(/C=C/c2ccncc2)on1 | > 128 | 52.4 (≈ 12.8 µg/mL) | – | – | – | – | 15.5 (≈ 3.79 µg/mL) |
| CCOC(=O)c1cc(/C=C\c2cc(F)cc(F)c2)on1 | > 128 | 12.3 (≈ 3.43 µg/mL) | – | – | – | – | 29.2 (≈ 8.15 µg/mL) |
| CCOC(=O)c1cc(/C=C/c2cccc(N)c2)on1 | > 128 | 20.7 (≈ 5.35 µg/mL) | – | – | – | – | 7.5 (≈ 1.94 µg/mL) |
| CCOC(=O)c1cc(/C=C/c2cccc(Cl)c2)on1 | > 128 | 6.7 (≈ 1.86 µg/mL) | – | – | – | – | 2.3 (≈ 0.639 µg/mL) |
| CCOC(=O)c1cc(/C=C/c2ccco2)on1 | > 128 | 50.2 (≈ 11.7 µg/mL) | – | – | – | – | 7.9 (≈ 1.84 µg/mL) |
| Clc1cncc(Cl)c1/C=C/c1ccno1 | – | > 128 | – | – | – | – | > 128 |
| CCOC(=O)c1cc(/C=C/c2ccccc2C(F)(F)F)on1 | – | 12.1 (≈ 3.77 µg/mL) | – | – | – | – | 3.9 (≈ 1.21 µg/mL) |
| CO[C@H]1/C=C/O[C@@]2(C)Oc3c(C)c(O)c4c(O)c(c(/C=N/N5CCN(C)CC5)c(O)c4c3C2=O)NC(=O)/C(C)=C\C=C\[C@H](C)[C@H](O)[C@@H](C)[C@@H](O)[C@@H](C)[C@H](OC(C)=O)[C@@H]1C [RIFAMPIN] | – | 1.9 (≈ 1.56 µg/mL) | – | – | – | – | 0.1 (≈ 0.0823 µg/mL) |
